The results in this text go back to ChEMBL document CHEMBL1129345, “Synthesis and potent anti-HIV-1 activity of novel 6-benzyluracil analogues of 1-[(2-hydroxyethoxy)methyl]-6-(phenylthio)thymine” (1996).

The test system of the first experiment is MT4. The experiment can be described thus: Selectivity index is the ratio between CD50 and ED50. The experiment is classed as functional.
Settings: not given
Put shortly:
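Selectivity index computed as CD50 (MTT proliferation assay in uninfected MT-4 cells) divided by ED50 (HIV-1 antigen ELISA in HTLV-IIIB-infected MT-4 cultures, 6 days). Both values are means of three independent determinations.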
Take `CCc1c(Cc2cc(C)cc(C)c2)n(C(C)OC)c(=O)[nH]c1=O` (stereo not drawn): the SI amounted to 50.

As for `CCSCn1c(Cc2ccccc2)c(C(C)C)c(=O)[nH]c1=O`, the SI was determined as 6200.

`CCOCn1c(Cc2cc(C)cc(C)c2)c(CC)c(=O)[nH]c1=O`: the SI was 25000.

Turning to `CCc1c(Cc2ccccc2)n([C@@H]2CC[C@@H](CO)O2)c(=O)[nH]c1=O`, the SI is 2.

Take `CCOC(CC)n1c(Cc2cc(C)cc(C)c2)c(CC)c(=O)[nH]c1=O` (stereo not drawn): the SI turned out to be 8.7.

`Cc1cn([C@H]2C[C@H](N=[N+]=[N-])[C@@H](CO)O2)c(=O)[nH]c1=O` [ZIDOVUDINE]: the SI stood at 1300.

Turning to `CCc1c(Cc2cc(C)cc(C)c2)n(CSC)c(=O)[nH]c1=O`, the SI is given as 1040.

Take `CCc1c(Cc2ccccc2)n([C@H]2CC[C@@H](CO)O2)c(=O)[nH]c1=O`: the SI is listed as 1.4.

As to `CCc1c(Cc2ccccc2)n(CSC)c(=O)[nH]c1=O`, the SI is 16000.

Turning to `CSCn1c(Cc2ccccc2)c(C(C)C)c(=O)[nH]c1=O`, the SI is recorded as 1850.

Regarding `CCOCn1c(Cc2ccccc2)c(C(C)C)c(=O)[nH]c1=O` [EMIVIRINE], the SI was determined as 28000.

Turning to `CCSCn1c(Cc2ccccc2)c(CC)c(=O)[nH]c1=O`, the SI came to 925.

On to `CCSCn1c(Cc2cc(C)cc(C)c2)c(CC)c(=O)[nH]c1=O`, for which the SI came out at 17000.

The subject of a further experiment is Human immunodeficiency virus 1. The experiment can be described thus: Effective dose of compound required to inhibit 50% of HIV-1 antigen production in MT-4 cultures. The experiment is classed as functional. To be noted: read-out: ED50 (the source's name). In a few lines: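 MT-4 cells were infected with HIV-1 HTLV-IIIB (0.005 MOI) for 2 h and washed. They were then added 1:10 to uninfected MT-4 cells preincubated with compound for 2 h in RPMI 1640 with 10% heat-inactivated FCS. Cultures were kept with compound for 6 days, and supernatant HIV-1 antigen was measured by ELISA. ED50 (50% antigen reduction) is the mean of three independent determinations.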
For the compound `CCc1c(Cc2cc(C)cc(C)c2)n(C(C)OC)c(=O)[nH]c1=O` (stereo not drawn), the EC50 stood at 2 µM.

For the compound `CCSCn1c(Cc2ccccc2)c(C(C)C)c(=O)[nH]c1=O`, the EC50 worked out at 0.006 µM.

In the case of `CCc1c(Cc2ccccc2)n(C(C)OCCO)c(=O)[nH]c1=O` (stereo not drawn), the EC50 is more than 100 µM.

For the compound `CCOCn1c(Cc2cc(C)cc(C)c2)c(CC)c(=O)[nH]c1=O`, the EC50 came out at 0.004 µM.

Take `CCc1c(Cc2ccccc2)n([C@@H]2CC[C@@H](CO)O2)c(=O)[nH]c1=O`: the EC50 was found to be 0.5 µM.

As to `CCOC(CC)n1c(Cc2cc(C)cc(C)c2)c(CC)c(=O)[nH]c1=O` (stereo not drawn), the EC50 came to 15 µM.

As for `Cc1cn([C@H]2C[C@H](N=[N+]=[N-])[C@@H](CO)O2)c(=O)[nH]c1=O` [ZIDOVUDINE], the EC50 was 0.04 µM.

In the case of `CCc1c(Cc2cc(C)cc(C)c2)n(CSC)c(=O)[nH]c1=O`, the EC50 stood at 0.05 µM.

For `CCc1c(Cc2ccccc2)n(C(C)OC)c(=O)[nH]c1=O` (stereo not drawn), the EC50 was more than 100 µM.

As for `CCc1c(Cc2ccccc2)n([C@H]2CC[C@@H](CO)O2)c(=O)[nH]c1=O`, the EC50 amounted to 37 µM.

Regarding `CCc1c(Cc2ccccc2)n(CSC)c(=O)[nH]c1=O`, the EC50 was found to be 0.002 µM.

Turning to `CCOC(C)n1c(Cc2ccccc2)c(CC)c(=O)[nH]c1=O` (stereo not drawn), the EC50 was more than 100 µM.

For `CSCn1c(Cc2ccccc2)c(C(C)C)c(=O)[nH]c1=O`, the EC50 came out at 0.02 µM.

Regarding `CCOCn1c(Cc2ccccc2)c(C(C)C)c(=O)[nH]c1=O` [EMIVIRINE], the EC50 was 0.005 µM.

Take `CCOCn1c(Cc2ccccc2)c(CC)c(=O)[nH]c1=O`: the EC50 stood at 0.041 µM.

In the case of `CCSCn1c(Cc2ccccc2)c(CC)c(=O)[nH]c1=O`, the EC50 was 0.04 µM.

As for `CCSCn1c(Cc2cc(C)cc(C)c2)c(CC)c(=O)[nH]c1=O`, the EC50 stood at 0.004 µM.

The test system of the next experiment is MT4. In words: Cytotoxic dose required to reduce the proliferation of normal uninfected MT-4 cells. The format is functional. To be noted: Homo sapiens, read-out: CD50 (the source's name). Put shortly: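 Proliferation of uninfected MT-4 cells measured by MTT assay over a range of compound concentrations. A 30% inhibition of growth versus control cultures was counted as significant. CD50 is the concentration giving 50% reduction in proliferation, reported as the mean of three independent determinations.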
In the case of `CCc1c(Cc2cc(C)cc(C)c2)n(C(C)OC)c(=O)[nH]c1=O` (stereo not drawn), the CC50 was 100 µM.

On to `CCSCn1c(Cc2ccccc2)c(C(C)C)c(=O)[nH]c1=O`, for which the CC50 is 37 µM.

Take `CCOCn1c(Cc2cc(C)cc(C)c2)c(CC)c(=O)[nH]c1=O`: the CC50 worked out at 100 µM.

In the case of `CCc1c(Cc2ccccc2)n([C@@H]2CC[C@@H](CO)O2)c(=O)[nH]c1=O`, the CC50 was 1 µM.

With `CCOC(CC)n1c(Cc2cc(C)cc(C)c2)c(CC)c(=O)[nH]c1=O` (stereo not drawn), the CC50 came to 130 µM.

Consider `Cc1cn([C@H]2C[C@H](N=[N+]=[N-])[C@@H](CO)O2)c(=O)[nH]c1=O` [ZIDOVUDINE], for which the CC50 amounted to 52 µM.

For `CCc1c(Cc2cc(C)cc(C)c2)n(CSC)c(=O)[nH]c1=O`, the CC50 worked out at 52 µM.

Turning to `CCc1c(Cc2ccccc2)n([C@H]2CC[C@@H](CO)O2)c(=O)[nH]c1=O`, the CC50 came out at 52 µM.

`CCc1c(Cc2ccccc2)n(CSC)c(=O)[nH]c1=O`: the CC50 came out at 32 µM.

For `CSCn1c(Cc2ccccc2)c(C(C)C)c(=O)[nH]c1=O`, the CC50 was 37 µM.

Take `CCOCn1c(Cc2ccccc2)c(C(C)C)c(=O)[nH]c1=O` [EMIVIRINE]: the CC50 amounted to 141 µM.

With `CCSCn1c(Cc2ccccc2)c(CC)c(=O)[nH]c1=O`, the CC50 amounted to 37 µM.

As for `CCSCn1c(Cc2cc(C)cc(C)c2)c(CC)c(=O)[nH]c1=O`, the CC50 is 68 µM.
